Calls of active or inactive are those of the source. No cut-off for these calls is given here.
Experiments:
Rattus norvegicus [1] = assay: Natriuretic potency was evaluated as oral dose required to produce an excretion of 2 mequiv of Na+/Kg of rat body weight; assay type: functional
How it was run: (§1)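 Oral gavage in female rats fed glucose and water overnight. DOCA 5 mg sc is given 2 h before dosing, and rats are loaded with isotonic NaCl-KCl (40:60) to 3% body weight right after dosing. Na+ excretion is collected over 4 h, four rats/dose. ED2 is taken from a linear regression of Na+ excretion vs log dose.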

Rattus norvegicus [2] = assay: Natriuretic potency was evaluated as oral dose required to produce an excretion of 2 mequiv of Na+/Kg of rat body weight, ED2 value based on N=4 rats/dose; assay type: functional; how it was run: as §1
Canis familiaris = assay: Natriuretic potency was evaluated as oral dose required to produce an excretion of 2 mequiv of Na+/Kg of dog body weight, ED5 value based on N=2 dogs/dose; assay type: functional, Canis lupus familiaris
How it was run: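 Conscious nonloaded female dogs dosed orally, two dogs/dose. ED5 is derived from a linear regression of Na+ excretion vs log dose.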

Rattus norvegicus [3] = assay: Natriuretic potency was evaluated as oral dose required to produce an excretion of 2 mequiv of Na+/Kg of rat body weight; IA means Inactive; assay type: functional, organism-based; how it was run: as §1
Rattus norvegicus [4] = species on record: Rattus norvegicus; assay: Fractional excretion of K+ (percent of filtered load) in rat; assay type: functional
How it was run: (§2)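 Male adult Sprague-Dawley rats infused with Ringer's solution at 2 mL/100 g per h plus [3H]inulin (100 μCi/h). Two 30-min urine collections with midpoint blood samples form the control period. A single iv bolus of 0.1 mg/kg is given over 20–30 s, and 30 min later two more 30-min periods follow, with iv fluid replacement. Urine volume, Na+, K+ and inulin counts are measured, and GFR and fractional excretion are calculated by standard formulae. Paired t test, n = 8.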

Rattus norvegicus [5] = species on record: Rattus norvegicus; assay: Urine-to-plasma concentration ratio for inulin in rat; assay type: functional; how it was run: as §2
Rattus norvegicus [6] = species on record: Rattus norvegicus; assay: Single nephron glomerular filtration rate of late distal tubular segments in the exposed kidney; assay type: functional
How it was run: (§3)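 Male adult Sprague-Dawley rats prepared for free-flow micropuncture, infused with Ringer's solution at 2 mL/100 g per h plus [3H]inulin (100 μCi/h). Early and late distal tubular fluid sampled from the exposed kidney during control periods and after a single iv bolus of 0.1 mg/kg given over 20–30 s. Control and treated groups compared by unpaired t test.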

Rattus norvegicus [7] = species on record: Rattus norvegicus; assay: K+ concentration in plasma sample of rat; assay type: functional, organism-based; how it was run: as §2
Rattus norvegicus [8] = species on record: Rattus norvegicus; assay: Fractional delivery of K+ to puncture site (percent of filtered load) of early distal tubular segments in the exposed kidney; assay type: functional; how it was run: as §3
Rattus norvegicus [9] = species on record: Rattus norvegicus; assay: Urine flow rate of early distal tubular segments in the exposed kidney; assay type: functional; how it was run: as §3
Rattus norvegicus [10] = species on record: Rattus norvegicus; assay: Fractional delivery of Na+ to puncture site (percent of filtered load) of late distal tubular segments in the exposed kidney; assay type: functional; how it was run: as §3
Rattus norvegicus [11] = species on record: Rattus norvegicus; assay: Urine flow rate per kidney was evaluated in rat; assay type: functional; how it was run: as §2
[12] = Ratio of number of tubules/number of rats of late distal tubular segments in the exposed kidney; assay type: functional
Rattus norvegicus [13] = species on record: Rattus norvegicus; assay: Single nephron glomerular filtration rate of early distal tubular segments in the exposed kidney; assay type: functional; how it was run: as §3
Rattus norvegicus [14] = species on record: Rattus norvegicus; assay: Urine flow rate of late distal tubular segments in the exposed kidney; assay type: functional; how it was run: as §3
Rattus norvegicus [15] = species on record: Rattus norvegicus; assay: Tubular fluid-to-plasma concentration ratio for inulin of early distal tubular segments in the exposed kidney; assay type: functional; how it was run: as §3
Rattus norvegicus [16] = species on record: Rattus norvegicus; assay: Fractional delivery of Na+ to puncture site (percent of filtered load) of early distal tubular segments in the exposed kidney; assay type: functional; how it was run: as §3
Rattus norvegicus [17] = species on record: Rattus norvegicus; assay: Glomerular filtration rate (per one kidney) per 100 g body weight of rat; assay type: functional; how it was run: as §2
Rattus norvegicus [18] = species on record: Rattus norvegicus; assay: Fractional delivery of K+ to puncture site (percent of filtered load) of late distal tubular segments in the exposed kidney; assay type: functional; how it was run: as §3
Rattus norvegicus [19] = species on record: Rattus norvegicus; assay: Fractional excretion of Na+ (percent of filtered load) in rat; assay type: functional; how it was run: as §2
Rattus norvegicus [20] = species on record: Rattus norvegicus; assay: Tubular fluid-to-plasma concentration ratio for inulin of late distal tubular segments in the exposed kidney; assay type: functional; how it was run: as §3
Rattus norvegicus [21] = species on record: Rattus norvegicus; assay: Na+ concentration in plasma sample of rat; assay type: functional, organism-based; how it was run: as §2

Which ED2 (Rattus norvegicus [1]) does the source give for `NCc1cc(C(=O)c2cc3c(c(Cl)c2Cl)OC(C(N)=O)C3)ccc1O` (centres undefined) here?
Its ED2 is 2.95 mg/kg.

Which results are given for `NS(=O)(=O)c1cc(C(=O)O)cc(N2CCCC2)c1Oc1ccccc1` [PIRETANIDE]?
ED2 (Rattus norvegicus [2]): 0.89 mg/kg; ED5 (Canis familiaris): 0.25 mg/kg

For `CCOC(=O)C1Cc2cc(C(=O)c3cc(Cl)c(O)c(CN)c3)c(Cl)c(Cl)c2O1` (centres undefined), which ED2 (Rattus norvegicus [1]) is on record?
Its ED2 is 21.5 mg/kg.

For `NCc1cc(C(=O)c2cc3c(c(Cl)c2Cl)OC(C(=O)O)C3)ccc1O` (centres undefined), which ED2 (Rattus norvegicus [3]) is on record?
The ED2 was “inactive”.

For `CCOC(=O)C1Cc2cc(C(=O)c3cc(CN(C)C)c(O)c(CN(C)C)c3)c(Cl)c(Cl)c2O1` (centres undefined), which ED2 (Rattus norvegicus [1]) is on record?
Its ED2 is 1.82 mg/kg.

For `NS(=O)(=O)c1cc(C(=O)O)c(NCc2ccco2)cc1Cl` [FUROSEMIDE], which ED2 (Rattus norvegicus [2]) is on record?
The ED2 was 9.5 mg/kg.

What about the ED5 (Canis familiaris) of the same compound?
Its ED5 is 3.5 mg/kg.

For `CCCCNc1cc(C(=O)O)cc(S(N)(=O)=O)c1Oc1ccccc1` [BUMETANIDE], which ED2 (Rattus norvegicus [2]) is on record?
The ED2 was 8.5 mg/kg.

What about the ED5 (Canis familiaris) of the same compound?
Its ED5 is 0.15 mg/kg.

Which ED2 (Rattus norvegicus [1]) does the source give for `NCc1cc(Cc2cc3c(c(Cl)c2Cl)OC(CO)C3)ccc1O` (centres undefined) here?
Its ED2 is 10.2 mg/kg.

For `CCOC(=O)C1Cc2cc(Cc3cc(CN)c(O)c(CN)c3)c(Cl)c(Cl)c2O1` (centres undefined), which ED2 (Rattus norvegicus [1]) is on record?
The ED2 was 49 mg/kg.

What does the source list for `CCOC(=O)C1Cc2cc(C(=O)c3ccc(O)c(CN)c3)c(Cl)c(Cl)c2O1` (centres undefined)?
FE (Rattus norvegicus [4]): 54.6%; U/P (Rattus norvegicus [5]): 19.7; SNGFR (Rattus norvegicus [6]): 33.9 nL/min; Plasma (Rattus norvegicus [7]): 3.57 mM; FD (Rattus norvegicus [8]): 23%; ED2 (Rattus norvegicus [2]): 0.12 mg/kg; Rate (Rattus norvegicus [9]): 8.2 nL/min; ED5 (Canis familiaris): 0.11 mg/kg; FD (Rattus norvegicus [10]): 8.1%; Rate (Rattus norvegicus [11]): 67.6 µL/min; Ratio [12]: 8; SNGFR (Rattus norvegicus [13]): 35.7 nL/min; Rate (Rattus norvegicus [14]): 4.6 nL/min; TF/P (Rattus norvegicus [15]): 4.39; FD (Rattus norvegicus [16]): 13.6%; GFR (Rattus norvegicus [17]): 0.46 mL/min; FD (Rattus norvegicus [18]): 23.6%; FE (Rattus norvegicus [19]): 6.3%; TF/P (Rattus norvegicus [20]): 8.48; Plasma (Rattus norvegicus [21]): 144 mM

For `NCc1cc(C(=O)c2cc3c(c(Cl)c2Cl)OC(CO)C3)ccc1O` (centres undefined), which ED2 (Rattus norvegicus [1]) is on record?
Its ED2 is 0.95 mg/kg.

Which ED2 (Rattus norvegicus [1]) does the source give for `CCOC(=O)C1Cc2cc(Cc3ccc(O)c(CN)c3)c(Cl)c(Cl)c2O1` (centres undefined) here?
The ED2 was 8 mg/kg.
